According to ChEMBL document CHEMBL1671803, “Synthesis and evaluation of 11C-labeled imidazo[2,1-b]benzothiazoles (IBTs) as PET tracers for imaging β-amyloid plaques in Alzheimer's disease” (J Med Chem, 2011):
The source made the active and inactive calls. The rule behind the calls is not given here.

What was measured:
[1] = biological target: T1, Amyloid-beta precursor protein (Homo sapiens, UniProt P05067); assay: Displacement of [3H]PiB from human amyloid beta (1-40) at 100 nM after 180 mins by liquid scintillation counter
[2] = biological target: T1, Amyloid-beta precursor protein; assay: Displacement of [3H]PiB from human amyloid beta (1-42) at 100 nM after 180 mins by liquid scintillation counter
[3] = Octanol-phosphate buffered saline partition coefficient, log P of the compound at pH 7.4; format: physicochemical
Brain [4] = assay: Drug uptake in Balb-C mouse brain at 4-6 MBq after 30 mins by gamma counting; format: ADME, tissue-based; settings: in vivo, 0.5 h
How it was run: (§1)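 Normal male Balb-C mice were given an iv [11C]-labeled compound. Brain uptake was measured as %ID/g at 5 and 30 min post-injection (n=5). Clearance is expressed as the 5 min/30 min %ID/g ratio.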

Brain [5] = assay: Ratio of drug uptake in Balb-C mouse brain after 5 mins to drug uptake in Balb-C mouse brain after 30 mins; format: ADME, tissue-based; settings: in vivo; how it was run: as §1
Mus musculus [6] = assay: Binding affinity to amyloid beta in telencephalon region in iv dosed APP/PS1 transgenic C57BL6/J mouse alzheimer's disease model after 5 to 30 mins by autoradiography analysis relative to control; format: functional, organism-based
How it was run: (§2)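 APP/PS1 (ARTE10) homozygous female mice, 22 months old, with age- and gender-matched C57BL6/J female controls (two each). A single tail-vein bolus of [11C]5 mixed with [3H]1a (7.2 MBq) was given. Readouts were telencephalon/cerebellum ratios from three sources: μPET/CT coregistered to an MRI template (summed 20-30 min), dual-label digital autoradiography of 12 μm sections, and regional biodistribution, all at 30 min p.i.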

Mus musculus [7] = assay: Binding affinity to amyloid beta in telencephalon region in APP/PS1 transgenic C57BL6/J mouse alzheimer's disease model at 50.2 MBq, iv after 5 to 30 mins by micro PET examination relative to control; format: functional, organism-based; settings: 50.2 M, tested as the 11C-labelled form; how it was run: as §2
Mus musculus [8] = assay: Binding affinity to amyloid beta in cerebellum region in APP/PS1 transgenic C57BL6/J mouse alzheimer's disease model at 50.2 MBq, iv after 5 to 30 mins by micro PET examination relative to control; format: functional, organism-based; settings: 50.2 M, tested as the 11C-labelled form; how it was run: as §2
Mus musculus [9] = assay: Binding affinity to amyloid beta in cerebellum region in APP/PS1 transgenic C57BL6/J mouse alzheimer's disease model at 50.2 MBq, iv after 5 to 30 mins by MRI examination relative to control; format: functional, organism-based; settings: 50.2 M, tested as the 11C-labelled form; how it was run: as §2
Mus musculus [10] = assay: Binding affinity to amyloid beta in telencephalon region in APP/PS1 transgenic C57BL6/J mouse alzheimer's disease model at 50.2 MBq, iv after 5 to 30 mins by MRI examination relative to control; format: functional, organism-based; settings: 50.2 M, tested as the 11C-labelled form; how it was run: as §2
Mus musculus [11] = assay: Binding affinity to amyloid beta in cerebellum region in APP/PS1 transgenic C57BL6/J mouse alzheimer's disease model at 50.2 MBq, iv after 5 to 30 mins by autoradiography analysis relative to control; format: functional, organism-based; settings: 50.2 M, tested as the 11C-labelled form; how it was run: as §2
Mus musculus [12] = assay: Binding affinity to amyloid beta in telencephalon region in APP/PS1 transgenic C57BL6/J mouse alzheimer's disease model at 50.2 MBq, iv after 5 to 30 mins by autoradiography analysis relative to control; format: functional, organism-based; settings: 50.2 M, tested as the 11C-labelled form; how it was run: as §2
Mus musculus [13] = assay: Binding affinity to amyloid beta in iv dosed telencephalon region in APP/PS1 transgenic C57BL6/J mouse alzheimer's disease model after 5 to 30 mins by micro PET examination relative to control; format: functional, organism-based; how it was run: as §2
Brain [14] = assay: Drug uptake in Balb-C mouse brain at 4-6 MBq by gamma counting; settings: in vivo
Brain [15] = assay: Drug uptake in Balb-C mouse brain at 4-6 MBq after 5 mins by gamma counting; format: ADME, tissue-based; settings: in vivo; how it was run: as §1
[16] = Drug uptake in Balb-C mouse blood assessed as compound remaining after 10 mins at 4-6 MBq by gamma counting; format: ADME, tissue-based; settings: read-out: Drug uptake
How it was run: (§3)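 Normal Balb-C mice received an iv [11C]-labeled tracer. HPLC analysis of blood and brain homogenates was done at 10 and 30 min post-injection to give percent intact tracer (n=3).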

[17] = Drug uptake in Balb-C mouse blood assessed as compound remaining at 4-6 MBq after 30 mins by gamma counting; format: ADME, tissue-based; settings: read-out: Drug uptake; how it was run: as §3
[18] = Drug uptake in Balb-C mouse brain assessed as compound remaining at 4-6 MBq after 10 mins by gamma counting; format: ADME, tissue-based; settings: read-out: Drug uptake; how it was run: as §3
[19] = Drug uptake in Balb-C mouse brain assessed as compound remaining at 4-6 MBq after 30 mins by gamma counting; format: ADME, tissue-based; settings: read-out: Drug uptake; how it was run: as §3
[20] = tested as the 11C-labelled form

T1 sequence (P05067 whole entry): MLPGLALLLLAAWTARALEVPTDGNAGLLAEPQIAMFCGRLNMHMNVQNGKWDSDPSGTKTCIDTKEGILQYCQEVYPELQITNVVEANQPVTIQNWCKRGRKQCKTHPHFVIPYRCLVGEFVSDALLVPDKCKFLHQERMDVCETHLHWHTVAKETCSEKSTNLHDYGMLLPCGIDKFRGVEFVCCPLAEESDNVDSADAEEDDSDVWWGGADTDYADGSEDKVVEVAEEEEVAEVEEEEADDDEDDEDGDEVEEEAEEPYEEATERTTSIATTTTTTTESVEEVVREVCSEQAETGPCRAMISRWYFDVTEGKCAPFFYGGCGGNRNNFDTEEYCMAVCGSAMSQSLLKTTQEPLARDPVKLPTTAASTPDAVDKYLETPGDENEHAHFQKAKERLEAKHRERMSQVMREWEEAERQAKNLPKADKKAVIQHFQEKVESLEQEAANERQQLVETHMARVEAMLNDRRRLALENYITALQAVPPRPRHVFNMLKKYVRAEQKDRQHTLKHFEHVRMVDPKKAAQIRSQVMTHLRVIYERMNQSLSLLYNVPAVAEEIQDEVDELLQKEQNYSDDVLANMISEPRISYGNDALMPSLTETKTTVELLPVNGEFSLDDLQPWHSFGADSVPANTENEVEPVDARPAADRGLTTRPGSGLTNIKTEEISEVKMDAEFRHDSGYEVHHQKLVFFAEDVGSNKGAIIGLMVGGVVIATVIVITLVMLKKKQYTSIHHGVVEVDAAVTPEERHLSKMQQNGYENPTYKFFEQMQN

SMILES	inhibition [1] [%]	inhibition [2] [%]	logD [3]	Drug uptake (Brain [4]) [% ID/g]	Drug uptake (Brain [14]) [% ID/g]	also measured
CNc1ccc(-c2cn3c(n2)sc2cc(OC)ccc23)cc1	95	97	1.7	0.7		Ki [1]: 3.5 nM; Ki [2]: 5.8 nM; Ratio (Brain [5]): 9.1; Activity (Mus musculus [6]; [20]): Active; Activity (Mus musculus [7]): Active; Activity (Mus musculus [8]): inactive; Activity (Mus musculus [9]): inactive; Activity (Mus musculus [10]): Active; Activity (Mus musculus [11]): inactive; Activity (Mus musculus [12]): Active; Activity (Mus musculus [13]; [20]): Active
COc1ccc2c(c1)sc1nc(-c3ccc(N4CCCC4)cc3)cn12	91	82	1.9	0.7	1.9	
COc1ccc2c(c1)sc1nc(-c3ccc(NC(C)=O)cc3)cn12	44	64				
CNc1ccc(-c2nc3ccc(O)cc3s2)cc1	88	83				Activity (Mus musculus [6]; tested as the 3H-labelled form): Active; Activity (Mus musculus [13]; tested as the 3H-labelled form): Active
COc1ccc2c(c1)sc1nc(-c3ccc(N(C)C)cc3)cn12	89	91	1.9	0.7	1.9	
COc1ccc2c(c1)sc1nc(-c3ccc(N)cc3)cn12	57	74				
COc1ccc2c(c1)sc1nc(-c3ccc(N[11CH3])cc3)cn12						Drug uptake (Brain [15]): Active; remaining at 10 min [16]: 15%; remaining at 0.5 h [17]: 7%; remaining at 10 min [18]: 95%; remaining at 0.5 h [19]: 91%
CN(C)c1ccc(-c2cn3c(n2)sc2cc(O)ccc23)cc1	85	86				

The next lines start with results.

inhibition [1] [%]	inhibition [2] [%]	logD [3]	Drug uptake (Brain [4]) [% ID/g]	Drug uptake (Brain [14]) [% ID/g]	SMILES	also measured
46	73	1.2	0.7	1.9	CNc1ccc(-c2cn3c(n2)sc2cc(O)ccc23)cc1	
48	48				Nc1ccc(-c2cn3c(n2)sc2cc(O)ccc23)cc1	
91	91				Oc1ccc2c(c1)sc1nc(-c3ccc(N4CCCC4)cc3)cn12	
79	91	2.2	0.7	1.9	CCN(CC)c1ccc(-c2cn3c(n2)sc2cc(OC)ccc23)cc1	
79	91				CCN(CC)c1ccc(-c2cn3c(n2)sc2cc(O)ccc23)cc1	
